An excerpt weighted towards active compounds, which were near 2.3% of everything screened.
STAT3 act: IL-6 driven STAT3 reporter potentiators, primary screen, U3A cells, luciferase, luminescence, MLSCN library. activation (% of control), % at 5.6 µM. AID 871, 2007. IL-6 STAT3-luciferase reporter; 100% = signal with IL-6 EC80 alone. 190,000 compounds, 0.91% hits;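 active = activation above the screen-wide mean of compound activation plus 3 SD, cut at about 130% in these data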;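 note: 0% = background luminescence of wells with medium and substrate only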
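Assay system – human STAT1-deficient U3A cells with stable STAT3-luciferase reporter · Also added – IL-6 (33 ng/mL) · Schedule – compound 1 h, then IL-6 6 h at 37 °C · Technique – reporter luminescence signal · Evaluation – % activation versus median of IL-6-stimulated wells · Benchmarks – IL-6-only wells as 100% reference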
STAT3 blocker: IL-6 driven STAT3 reporter inhibitors, primary screen, U3A cells, luciferase, luminescence, MLSCN library. IL-6 STAT3-luciferase reporter; host cell line lacks STAT1. 190,000 compounds, 0.89% hits. inhibition, % at 5.5 µM;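 active = inhibition above the mean inhibition across all screened compounds plus 3 SD, cut at about 44% in these data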;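 note: 0% = DMSO only wells and 100% = 100 µM nifuroxazide control wells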
STAT1 blocker: STAT1 signaling inhibitors, primary screen, cell-based, HTS, luciferase reporter | NIH 3T3 STAT1-luciferase reporter, IFN-gamma, luminescence | inhibition, % at 5.5 µM | 200,000 compounds, 0.35% hits | AID 920, 2007;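 active = inhibition above a set limit, the mean inhibition across all tested compounds plus 3 SD, cut at about 34% in these data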;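 note: 0% = IFN-gamma with DMSO and 100% = IFN-gamma with 300 µM nifuroxazide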
HSP90 inh: HSP90 inhibitors, primary screen, cell lysate, luminescence. Heat shock protein HSP 90 (rabbit reticulocyte lysate; luciferase refolding). Rabbit reticulocyte lysate, luciferase refolding luminescence, 3 h. inhibition, % at 5.6 µM. 290,000 compounds, 0.91% hits. AID 1789, 2009;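 active = inhibition above the screen-wide mean plus 3 SD, computed separately per campaign, cut at about 16% in these data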;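 note: 0% = DMSO wells and 100% = 60 µM geldanamycin wells; inhibitors lower the luminescence because luciferase stays unfolded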
TRAIL sens C8: viability loss with TRAIL in NB7+C8 cells, primary screen, TRAIL sensitizer project, cell-based, ATPlite luminescence; inhibition (viability loss, TRAIL sensitization), % at 10 µM; 360,000 compounds, 1% hits; AID 624354, 2012;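 active = compounds causing at least 50% loss of cell viability in the single-dose screen, relative to plate controls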
PPC-1+TRAIL kill: compounds killing PPC-1 cancer cells with TRAIL present, primary screen, TRAIL potentiator project, ATPLite luminescence, uHTS. PPC-1 cells + TRAIL, ATPLite viability luminescence. cell killing (% activity), % at 4 µM or 5 µM. 220,000 compounds, 0.41% hits. AID 1443, 2008;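 active = cell killing above 50% in the first pass at 4 µM, then a duplicate retest at 5 µM averaging 50% or more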;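 note: plate controls were cells with TRAIL plus DMSO for no effect and medium-only wells lacking cells for full effect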
Numbers without * were called inactive; nt = no result shown; ! = a repeat was not active.

SMILES | STAT3 act | STAT3 blocker | STAT1 blocker | HSP90 inh | TRAIL sens C8 | PPC-1+TRAIL kill
O=[N+]([O-])c1ccc(S(=O)(=O)Nc2cccc(-c3ccc(N4CCOCC4)nn3)c2)cc1 | nt | nt | nt | nt | 50.7* | nt
Cc1cc(N=Nc2c(O)c3ccccc3[nH]c2=O)ccc1N=Nc1ccc(C(=O)N(C)C)cc1 | nt | nt | nt | 4.0 | 34.5 | 20.4
CCOC(=O)c1cc2c(s1)-c1ccccc1CC2 | 174.2* | -75.9 | -34.1 | -2.2 | -0.8 | 11.6
CC(=O)Oc1ccccc1C(=O)C=Cc1cccc([N+](=O)[O-])c1 | nt | nt | nt | nt | 64.8* | nt
O=C(Oc1c(CN2CCOCC2)cc(Cl)c2cccnc12)c1ccccc1F | 101.2 | 5.4 | 5.2 | 0.8 | 54.4* | 23.4
O=C1c2ccccc2C(=O)C1(CO)c1ccc(OC(F)F)cc1 | nt | nt | nt | 2.4 | 79.0* | nt
COc1cccc(CNc2nc3ccccc3n2CCN2CCCCC2)c1OC | 106.6 | -4.0 | 9.7 | -0.4 | 20.9 | 10.7
CCOc1ccc(NC(=O)c2ccccc2CO)cc1 | 93.6 | 12.4 | -28.4 | 0.8 | 9.1 | 9.3
COC(=O)C1=C(C)N(c2ccc(Cl)cc2)/C(=C/c2ccc(O)cc2)C1=O | 96.0 | 10.0 | 9.9 | 1.4 | 0.4 | 4.5
O=C(CSc1ccsc1[N+](=O)[O-])NCc1ccccc1 | 134.6* | -39.3 | -13.0 | 0.1 | 0.1 | 17.4
CC(=O)N1CC=C2C(C#N)=C(N)C(C#N)(C#N)C(CCc3ccccc3)C2C1 (stereo not given) | 126.8 | -24.5 | -1.4 | 0.1 | -4.0 | 27.9
Cn1cccc1C(=O)NCCc1ccc(Cl)cc1 | nt | nt | nt | -0.9 | 4.0 | nt
CCC(C)N(CC(=O)Nc1cccc(C)c1C)C(=O)CCl (stereo not given) | 42.1 | 70.1* | 38.2* | 6.3 | 96.8* | 8.9
C[C@H](NC(=O)c1[nH]cnc1C(=O)Nc1ccc(CNC(=O)OC(C)(C)C)cc1)C(=O)OCc1ccccc1 | nt | nt | nt | nt | 74.7* | -12.6
Cc1cc(C(=O)Nc2ccc(Cl)cc2)c(C)n1Cc1cccs1 | nt | nt | nt | 16.4* | 43.0 | 46.1
COc1ccc(-c2cc3ccc(OC)cc3cn2)cc1 | nt | nt | nt | nt | 76.7* | nt
COc1ccc(C(=O)Nc2ccc3c(c2)nc2n3CCSC2)cc1 | 84.8 | 21.8 | -26.9 | 1.5 | 32.0 | 33.7
O=C(N/N=C/c1cccs1)C(=O)Nc1cccc(Cl)c1 | 85.0 | 18.6 | -11.2 | -0.3 | -16.9 | 6.9
COc1ccc2cc(-c3ccccc3F)ncc2c1 | nt | nt | nt | nt | 53.0* | nt
CCOc1ccc2nc(N3C(=O)CNC3=S)sc2c1 | nt | nt | nt | -1.4 | 59.4* | 42.3
Cc1cc(C(=O)N/N=C/c2ccc[nH]2)n[nH]1 | 88.4 | 12.9 | -1.9 | 4.0 | -13.5 | -34.5
CCN1C(=O)C(NC(C)=O)c2cc(Br)ccc21 (stereo not given) | 92.8 | 12.3 | 5.1 | 4.4 | -7.1 | 17.6
COc1ccc(-c2cc(-c3ccccc3)no2)cc1 | nt | nt | nt | nt | 59.4* | nt
Cc1cccc(-n2nc([N+](=O)[O-])c(=NCc3cccnc3)n2O)c1 | 97.8 | 7.6 | 0.7 | 0.0 | 7.7 | 9.6
CNc1nc(Cl)nc2c1ncn2-c1ccccc1 | nt | nt | nt | nt | 2.5 | nt
SMILES | STAT3 act | STAT3 blocker | STAT1 blocker | HSP90 inh | TRAIL sens C8 | PPC-1+TRAIL kill
CCOC(=O)c1ccccc1NC(=O)C1CCCO1 (stereo not given) | nt | nt | nt | 3.8 | -7.4 | nt
COc1cccc(C(=O)/C=C/Nc2cc(C)ccc2O)c1 | 124.5 | -24.9 | -37.1 | 7.5 | 55.0* | 15.6
S=C(NCCc1ccccc1)N1CCN(C(c2ccccc2)c2ccccc2)CC1 | 102.0 | 1.5 | 0.1 | -0.6 | -3.4 | 4.0
Cc1ccc(C(=O)NCCCn2ccnc2)cc1[N+](=O)[O-] | 107.5 | -1.1 | 4.7 | -1.6 | -8.3 | 21.6
N=NC(=O)c1ccccc1Nc1c(O)[nH]c2ccccc12 | nt | nt | nt | nt | 91.2* | nt
Cc1ccnc(NC(=O)CNC(=O)c2cccs2)c1 | nt | nt | nt | nt | 16.9 | nt
O=C(CCn1nc(-c2ccc(Cl)cc2)ccc1=O)N1CCN(c2ccc(F)cc2)CC1 | nt | nt | nt | -1.0 | -2.4 | nt
